# Published values of several laboratories.
# Compare with care: the assays were run in different laboratories.
# Observed: cell growth or viability
Compound,cell line,method,time,IC50
C[C@H]1O[C@@H](n2cc(F)c(=O)[nH]c2=O)[C@H](O)[C@@H]1O,IOSE-144,CCK-8,48 h,16.5 µM
CN(C)C/C=C/C(=O)Nc1cc2c(Nc3ccc(F)c(Cl)c3)ncnc2cc1O[C@H]1CCOC1,KB-C2,MTT,72 h,4.9 µM
O=C(N/N=C/c1c(O)ccc2ccccc12)c1cc(-c2ccc3ccccc3c2)n[nH]1,1205Lu,MTS,24 h,20.4 µM
COc1cc(Nc2nccc(-c3cnn4nc(OC)ccc34)n2)cc(C(F)(F)F)c1,HuTu80,ATP luminescence,,0.15 µM
Cc1cc(Nc2ncc(Cl)c(Nc3ccccc3S(=O)(=O)C(C)C)n2)c(OC(C)C)cc1C1CCNCC1,BJ,,72 h,2.6 µM
Oc1ccc(Nc2nc(-c3ccc(Cl)cc3)cs2)cc1,1205Lu,MTS,72 h,71.8 µM
C[C@@H](Oc1cc(-c2cnn(C3CCNCC3)c2)cnc1N)c1c(Cl)ccc(F)c1Cl,SW-1736,MTT,72 h,2.5 µM
Cc1[nH]c(/C=C2\C(=O)Nc3ccc(S(=O)(=O)N(C)c4cccc(Cl)c4)cc32)c(C)c1C(=O)N1CCN(C)CC1,BJ,,72 h,5.19 µM
C[C@H]1[C@@H](O)O[C@@H]2O[C@@]3(C)CC[C@H]4[C@H](C)CC[C@@H]1[C@@]24OO3,IOSE-144,CCK-8,48 h,> 50 µM
C[C@@H](Oc1cc(-c2cnn(C3CCNCC3)c2)cnc1N)c1c(Cl)ccc(F)c1Cl,BJ,,72 h,2.11 µM
COc1cccc2c1C(=O)c1c(O)c3c(c(O)c1C2=O)C[C@@](O)(C(=O)CO)C[C@@H]3O[C@H]1C[C@H](N)[C@H](O)[C@H](C)O1,4T1.2,MTT,48 h,272 ng/mL
